In the library only some 1.4% were active in any assay of this set; here they are far more common.
NR2E3 ag-1: inhibitors of NR2E3-RetCOR corepressor binding, primary screen, NR2E3 agonist project, biochemical, TR-FRET, GST-NR2E3, biotin-RetCOR. Photoreceptor-specific nuclear receptor (Homo sapiens), Q9Y5X4. AID 2300, 2010. actives 0.12% (n = 320,000). inhibition of corepressor binding, % at 4.78 µM. 1536-well;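 active = percent inhibition above the cutoff of mean plus 3 SD of all tested compounds, set per screening campaign, cut at about 20% in these data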;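 also: 0% = DMSO wells and 100% = biotin wells as full block of FRET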
Target sequence (Q9Y5X4 whole entry, looked up): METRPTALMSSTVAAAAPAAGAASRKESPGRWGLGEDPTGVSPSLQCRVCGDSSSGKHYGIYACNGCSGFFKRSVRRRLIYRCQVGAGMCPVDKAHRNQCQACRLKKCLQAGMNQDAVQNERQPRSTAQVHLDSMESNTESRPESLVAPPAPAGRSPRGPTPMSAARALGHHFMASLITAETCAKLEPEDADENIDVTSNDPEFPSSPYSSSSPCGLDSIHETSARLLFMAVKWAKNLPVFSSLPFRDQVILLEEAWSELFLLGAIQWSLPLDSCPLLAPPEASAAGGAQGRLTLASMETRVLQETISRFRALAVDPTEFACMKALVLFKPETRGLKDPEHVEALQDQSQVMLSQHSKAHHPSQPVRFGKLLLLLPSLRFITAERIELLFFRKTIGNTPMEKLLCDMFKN
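system = GST-tagged NR2E3 plus biotinylated RetCOR corepressor | input = 1.35 nM GST-NR2E3 | also added = 7 nM biotin-RetCOR | schedule = 5 h incubation at 4 °C | measured by = TR-FRET with europium anti-GST and streptavidin-D2, 340 nm excitation | read-out = percent loss of FRET ratio relative to control wells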
Rev-erbA mod: modulators of Rev-erb alpha DNA binding, primary screen, biochemical, FITC-DNA, fluorescence polarization, uHTS; Nuclear receptor subfamily 1 group D member 1 (Homo sapiens), P20393; Rev-erbα–FITC-DNA binding, 90 min; activity, % at 10 µM; actives 0.79% (n = 370,000); AID 1259318, 2017;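 active = activity above about 14%, limit read from the data; passing the limit was not always enough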;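 also: 0% = DMSO wells with 35 nM protein and 100% = DMSO wells with 750 nM protein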
NR2E3 ag-2: NR2E3 agonists in two-hybrid cells, primary screen, cell-based, luminescence, CHO-S, Gal4-NCOR/VP16-NR2E3; actives 0.35% (n = 360,000); inhibition of corepressor binding, % at 3.98 µM; luciferase; Photoreceptor-specific nuclear receptor (Homo sapiens), Q9Y5X4;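 active = inhibition above the mean of all tested compounds plus 3 SD, cut at about 70% in these data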;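 also: 0% = DMSO with NR2E3 transfected cells and 100% = cells lacking NR2E3 construct; higher means lower luciferase signal from less NR2E3 corepressor binding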
PG9 Ab binder: binders of HIV-1 gp120 antibody PG9, primary screen, biochemical, TR-FRET. AID 624416, 2012. TR-FRET gp120-PG9 antibody binding. actives 0.43% (n = 360,000). HIV-1 gp120 / PG9 antibody interaction. inhibition, % at 6.7 µM; in the data active = inhibition above about 8.5%
NR2E3 ag confirm: NR2E3 agonist confirmation in cells, cell-based, luminescence, CHO-S two-hybrid; inhibition, % at 3.98 µM; actives 51% (n = 2,300); CHO-S mammalian two-hybrid NR2E3-NCOR, luciferase luminescence; shares compounds with NR2E3 ag-2; AID 624378, 2012;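 active = average inhibition above a cutoff equal to the mean inhibition of all tested compounds plus one SD, cut at about 70% in these data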;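 also: 0% = DMSO in NR2E3 cells and 100% = DMSO in cells lacking NR2E3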
VP16 counter: GAL4-VP16 reporter modulators, confirmation, counter-screen for NR2E3 agonist project, cell-based, luminescence, CHO-S, high throughput | inhibition, % at 3.98 µM | actives 29% (n = 2,300) | CHO-S GAL4-VP16 luciferase reporter | shares compounds with NR2E3 ag-2;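 active = mean inhibition above a cutoff equal to the average over all tested compounds plus one standard deviation, cut at about 70% in these data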;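 also: luciferase from a UAS reporter driven by GAL4-VP16 transactivation; 0% = DMSO with VP16-transfected cells and 100% = DMSO with cells lacking VP16; higher means less reporter light so more repression of VP16 activity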
Active calls of the source: *.

What do the screens show for `O=C(CC(Nc1ccc(Cl)cc1Cl)C(=O)O)c1ccccc1` (centres undefined)?
NR2E3 ag-1: 1.5; Rev-erbA mod: -5.4; NR2E3 ag-2: 59.3; PG9 Ab binder: 0.6; NR2E3 ag confirm: 39.7; VP16 counter: 26.5

How did CC(=O)N1c2ccc(S(=O)(=O)N3CCC(C(=O)Nc4cccc(C(F)(F)F)c4)CC3)cc2CC1C (centres undefined) do in these assays?
NR2E3 ag-1: -1.3; Rev-erbA mod: 3.2; NR2E3 ag-2: 58.5; PG9 Ab binder: 1.7; NR2E3 ag confirm: 61.3; VP16 counter: 43.9

Results for C=C1C(=O)C=C[C@]2(C)C[C@@H]3OC(=O)[C@](C)(O)[C@H]3C[C@@H]12 ?
NR2E3 ag-1: 2.9; Rev-erbA mod: -1.4; NR2E3 ag-2: 63.2; PG9 Ab binder: 1.2; NR2E3 ag confirm: 36.2; VP16 counter: 5.9

Results for CCCOc1ccc(Br)cc1CSC(=N)N ?
NR2E3 ag-1: -0.6; Rev-erbA mod: 3.4; NR2E3 ag-2: 51.3; PG9 Ab binder: -2.2; NR2E3 ag confirm: 45.8; VP16 counter: 49.5

Results for CCCOc1ccc(C(=O)OCCN(CC)CC)cc1N ?
NR2E3 ag-1: 1.8; Rev-erbA mod: -7.1; NR2E3 ag-2: -19.1; PG9 Ab binder: -0.5

What do the screens show for `COc1ccc(-n2c(SCC(=O)NCCC(C)C)nc3ccsc3c2=O)cc1`?
NR2E3 ag-1: -0.5; Rev-erbA mod: 1.8; NR2E3 ag-2: -8.8; PG9 Ab binder: 2.1

Results for COc1ccccc1CNS(=O)(=O)c1ccc2c(c1)CC(C)N2C(=O)C1CCC1 (centres undefined) ?
NR2E3 ag-1: -0.6; Rev-erbA mod: -3.4; NR2E3 ag-2: 71.8*; PG9 Ab binder: 1.0; NR2E3 ag confirm: 72.2*; VP16 counter: 57.7

What do the screens show for `Cc1ccccc1NC(=S)NCCC(c1ccccc1)c1ccccc1`?
NR2E3 ag-1: 0.4; Rev-erbA mod: 1.8; NR2E3 ag-2: 50.3; PG9 Ab binder: -0.1; NR2E3 ag confirm: 10.8; VP16 counter: 9.8

How did COc1cc(C(=O)Nc2ccccc2SCc2cc(=O)n3nc(C)sc3n2)cc(OC)c1OC do in these assays?
NR2E3 ag-1: -1.9; Rev-erbA mod: 1.4; NR2E3 ag-2: 20.3; PG9 Ab binder: 0.0

What do the screens show for `Cc1c(N/C=C/C(=O)C(F)(F)F)c(=O)n(-c2ccccc2)n1C`?
NR2E3 ag-1: 0.0; Rev-erbA mod: 4.6; NR2E3 ag-2: -5.8; PG9 Ab binder: -0.7

Results for Cc1nc(NCc2ccc3c(c2)OCO3)c2oc3ccccc3c2n1 ?
NR2E3 ag-1: -0.5; Rev-erbA mod: 3.8; NR2E3 ag-2: 57.5; PG9 Ab binder: 1.0; NR2E3 ag confirm: 50.3; VP16 counter: 31.7

Results for OC[C@@H]1CN(Cc2cccc3ccccc23)C[C@H](n2cnc3c(NCc4ccco4)ncnc32)O1 ?
Rev-erbA mod: -7.7; NR2E3 ag-2: 52.7; PG9 Ab binder: -0.7; NR2E3 ag confirm: 6.2; VP16 counter: 8.0

What do the screens show for `Cc1occc1C(=O)Nc1cc(S(=O)(=O)N2CCOCC2)ccc1OC(C)C`?
NR2E3 ag-1: 1.1; Rev-erbA mod: -2.4; NR2E3 ag-2: 3.2; PG9 Ab binder: -0.1

Results for CCCc1ccc(C(C)NC(=S)NCc2ccc(F)cc2)cc1 (centres undefined) ?
NR2E3 ag-1: 2.2; Rev-erbA mod: 0.9; NR2E3 ag-2: 77.3*; PG9 Ab binder: -1.0; NR2E3 ag confirm: 29.2; VP16 counter: 28.4

What do the screens show for `CN1C2=N[C@@H](c3ccc(Br)cc3)CC(=O)N2/C(=C\c2ccccc2)[C@@H]1c1ccccc1`?
Rev-erbA mod: 0.9

Results for Cc1nc(N2CCN(C)CC2)c2cc(-c3ccccc3)sc2n1 ?
NR2E3 ag-1: 0.4; Rev-erbA mod: -1.4; NR2E3 ag-2: -4.2; PG9 Ab binder: 1.4

Results for COc1cccc(C=Nc2ccc3c(c2)OCCO3)c1O ?
NR2E3 ag-1: 0.6; NR2E3 ag-2: 74.0*; NR2E3 ag confirm: -17.6; VP16 counter: -24.3

Results for CSc1nc(-c2ccccc2)cc(C)c1C#N ?
NR2E3 ag-1: 1.6; Rev-erbA mod: 4.5; NR2E3 ag-2: -16.4; PG9 Ab binder: 0.0

Results for c1ccc(CC2CCN(c3ncnc4sccc34)CC2)cc1 ?
Rev-erbA mod: 0.4; NR2E3 ag-2: 80.2*; PG9 Ab binder: -0.2; NR2E3 ag confirm: 97.2*; VP16 counter: 82.6*

How did CCOC(=O)c1sc(NC(=O)CCCCCN2C(=O)c3cccc4cccc(c34)C2=O)nc1C do in these assays?
Rev-erbA mod: 7.6; NR2E3 ag-2: -15.3; PG9 Ab binder: 0.3

Results for O=[N+]([O-])c1ccc(Sc2cccc3cccnc23)c([N+](=O)[O-])c1 ?
NR2E3 ag-1: 1.5; Rev-erbA mod: 4.0; NR2E3 ag-2: 78.4*; PG9 Ab binder: 0.0; NR2E3 ag confirm: 12.3; VP16 counter: -23.6

What do the screens show for `Cc1cccc(NS(=O)(=O)c2ccc3c(c2)CCN3C(=O)CCC(=O)O)c1`?
NR2E3 ag-1: 0.0; Rev-erbA mod: -3.4; NR2E3 ag-2: -8.1; PG9 Ab binder: 0.8

Results for Cc1ccc(S(=O)(=O)N2[C@@H](c3cccc(Cl)c3)C(C(=O)O)=CC[C@H]2c2ccc(C(C)C)cc2)cc1 ?
NR2E3 ag-1: 0.8; Rev-erbA mod: 10.6; NR2E3 ag-2: 72.5*; PG9 Ab binder: -1.6; NR2E3 ag confirm: 23.4; VP16 counter: 26.9

What do the screens show for `Cc1[nH]c2ccccc2c1C(=O)CSc1ccccc1`?
NR2E3 ag-1: 1.1; Rev-erbA mod: 3.1; NR2E3 ag-2: -59.8; PG9 Ab binder: -3.1

What do the screens show for `O=C(Nc1ccc2c(c1)OCO2)NC1(C(F)(F)F)Oc2ccccc2O1`?
NR2E3 ag-1: -4.1; Rev-erbA mod: 1.4; NR2E3 ag-2: -23.1; PG9 Ab binder: -1.3

How did CCCCCCC(=O)OCC(=O)c1ccc2c(c1)NC(=O)CO2 do in these assays?
NR2E3 ag-1: 0.9; Rev-erbA mod: 8.8; NR2E3 ag-2: -9.3; PG9 Ab binder: -0.3

What do the screens show for `N#CC1(NC(=O)Cn2cc(C(F)(F)F)cc(Cl)c2=O)CCCCC1`?
NR2E3 ag-1: 1.8; Rev-erbA mod: 0.2; NR2E3 ag-2: 8.5; PG9 Ab binder: -1.3

Compound activity from PubChem.
